# Results as given in ChEMBL document CHEMBL4014307, “Diindolylmethane Derivatives: Potent Agonists of the Immunostimulatory Orphan G Protein-Coupled Receptor GPR84” (J Med Chem, 2017).
# pEC50: −log10 of the molar value. The source made the active and inactive calls.
# Assays:
# [1] = target: T1, G-protein coupled receptor 84 (Homo sapiens, UniProt Q9NQS5); assay: Agonist activity at Gi coupled human GPR84 expressed in CHO cells assessed as inhibition of forskolin-induced cAMP accumulation at 10 uM after 15 mins in presence of [3H]-cAMP by radiometric assay relative to decanoic acid; type: functional, cell-based
# T1 sequence (Q9NQS5 whole entry): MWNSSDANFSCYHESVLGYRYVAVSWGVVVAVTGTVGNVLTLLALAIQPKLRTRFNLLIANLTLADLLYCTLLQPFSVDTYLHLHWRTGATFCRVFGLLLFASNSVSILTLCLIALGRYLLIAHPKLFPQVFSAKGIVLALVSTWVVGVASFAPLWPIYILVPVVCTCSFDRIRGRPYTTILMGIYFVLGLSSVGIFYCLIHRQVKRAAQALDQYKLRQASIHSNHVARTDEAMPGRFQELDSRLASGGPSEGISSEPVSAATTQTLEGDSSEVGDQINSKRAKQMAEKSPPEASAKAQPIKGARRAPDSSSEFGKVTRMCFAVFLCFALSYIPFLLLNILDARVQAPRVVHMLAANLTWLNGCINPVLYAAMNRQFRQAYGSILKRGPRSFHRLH
# How it was run: (§1)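 Forskolin (10 µM) added with or without test compound for 15 min. Cells lysed in hot (90 °C) EDTA/Triton X-100 solution. cAMP measured radiometrically with bovine adrenal binding protein and [³H]cAMP, expressed as % of forskolin-alone response.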
# [2] = target: T1, G-protein coupled receptor 84; assay: Agonist activity at Gi coupled human GPR84 expressed in CHO cells assessed as inhibition of forskolin-induced cAMP accumulation after 15 mins in presence of [3H]-cAMP by radiometric assay; type: functional, cell-based; how it was run: as §1
# [3] = target: T1, G-protein coupled receptor 84; assay: Antagonist activity at Gi coupled human GPR84 expressed in CHO cells assessed as inhibition of decanoic acid-induced receptor activation at 10 uM; type: cell-based
# [4] = target: Free fatty acid receptor 1 (Homo sapiens, UniProt O14842); assay: Agonist activity at Gq protein coupled human FFAR1 expressed in human 1321N1 cells assessed as induction of intracellular calcium level at 10 uM measured at 1.2 secs time interval by Fluo-4-AM dye based fluorescence assay; type: functional, cell-based
# Sequence of Free fatty acid receptor 1 (O14842 whole entry): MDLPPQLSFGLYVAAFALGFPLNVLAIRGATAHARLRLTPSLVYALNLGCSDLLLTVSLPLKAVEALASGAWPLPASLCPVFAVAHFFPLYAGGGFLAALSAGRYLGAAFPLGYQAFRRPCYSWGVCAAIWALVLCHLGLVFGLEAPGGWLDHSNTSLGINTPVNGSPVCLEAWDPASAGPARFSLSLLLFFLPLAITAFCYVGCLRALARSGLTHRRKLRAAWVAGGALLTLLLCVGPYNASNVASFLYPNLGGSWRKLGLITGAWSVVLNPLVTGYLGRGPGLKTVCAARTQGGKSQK
# How it was run: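 1321N1 astrocytoma cells retrovirally expressing human FFAR1, 50,000 per well, loaded 60 min at rt in dark with 3 µM Fluo-4-AM and 0.06 % Pluronic F-127 in HBSS. Compounds at 10 µM final; antagonist mode uses 30 min preincubation before TUG-424 (final 1 µM). Fluorescence at 520 nm (excitation 485 nm), 90 reads at 1.2 s intervals. Normalized to TUG-424 at 10 µM (agonist) or 1 µM (antagonist).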
# [5] = target: T2, Free fatty acid receptor 4 (Homo sapiens) (UniProt Q5NUL3); assay: Agonist activity at human FFAR4 expressed in CHO cells assessed as beta-arrestin recruitment at 10 uM after 90 mins by beta-galactosidase complementation assay; type: cell-based
# T2 sequence (whole entry): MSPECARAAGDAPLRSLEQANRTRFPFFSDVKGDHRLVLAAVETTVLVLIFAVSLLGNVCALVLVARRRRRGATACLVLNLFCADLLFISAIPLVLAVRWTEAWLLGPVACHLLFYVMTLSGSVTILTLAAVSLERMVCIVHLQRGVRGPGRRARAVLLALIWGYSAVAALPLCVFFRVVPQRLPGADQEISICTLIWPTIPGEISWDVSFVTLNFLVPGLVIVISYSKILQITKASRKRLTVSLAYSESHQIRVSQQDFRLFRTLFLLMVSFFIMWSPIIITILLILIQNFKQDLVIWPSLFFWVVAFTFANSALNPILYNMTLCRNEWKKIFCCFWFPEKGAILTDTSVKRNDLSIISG
# How it was run: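 Human FFAR4 in CHO β-galactosidase complementation cells, 30,000 per well, serum-free F12 ~4 h before assay; final DMSO 1 %, compounds 10 µM. Agonist mode: 90 min with agonist, then detection 60 min rt dark; luminescence. 3–4 experiments in duplicate.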
# [6] = target: T2, Free fatty acid receptor 4 (Homo sapiens); assay: Antagonist activity at human FFAR4 expressed in CHO cells assessed as inhibition of TUG-89-induced beta-arrestin recruitment at 10 uM preincubated for 30 mins followed by TUG-89 addition measured after 90 mins by beta-galactosidase complementation assay; type: cell-based
# [7] = target: T1, G-protein coupled receptor 84; assay: Agonist activity at human GPR84 expressed in CHO cells assessed as beta-arrestin recruitment after 90 mins by beta-galactosidase complementation assay; type: cell-based
# How it was run: (§2)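 CHO cells co-expressing human GPR84–β-galactosidase fragment and β-arrestin–complementary fragment, 20,000 per well. Compounds in DMSO (final ≤1 %) added for 90 min, then detection reagent for 60 min at rt; luminescence read. Three to five independent experiments in duplicate.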
# [8] = target: T1, G-protein coupled receptor 84; assay: Agonist activity at human GPR84 expressed in CHO cells assessed as beta-arrestin recruitment at 10 uM after 90 mins by beta-galactosidase complementation assay relative to embelin; type: cell-based; how it was run: as §2
SMILES,Emax [1],pEC50 [2],inhibition [3],Activity [4],Activity [5],inhibition [6],pEC50 [7],Emax [8]
COc1cccc2c(Cc3c[nH]c4c(OC)cccc34)c[nH]c12,18%,< 5.00,inactive,inactive,inactive,inactive,,
COc1ccc2[nH]cc(CC3C(=O)Nc4ccccc43)c2c1 (centres undefined),-21%,< 5.00,inactive,inactive,inactive,inactive,,
O=C1Nc2ccc(F)cc2C1Cc1c[nH]c2ccc(F)cc12 (centres undefined),16%,< 5.00,inactive,inactive,inactive,inactive,,
Fc1cc2c(Cc3c[nH]c4cc(Cl)c(F)cc34)c[nH]c2cc1Cl,83%,4.97,,,inactive,inactive,5.40,181%
O=[N+]([O-])c1ccc2[nH]cc(Cc3c[nH]c4ccc([N+](=O)[O-])cc34)c2c1,31%,< 5.00,inactive,inactive,inactive,inactive,,
COc1ccc(C(c2c[nH]c3ccccc23)c2c[nH]c3ccccc23)cc1,-3%,< 5.00,inactive,inactive,inactive,inactive,,
Fc1ccc(C(c2c[nH]c3ccccc23)c2c[nH]c3ccccc23)cc1,8%,< 5.00,inactive,inactive,inactive,inactive,,
COc1ccc2[nH]cc(Cc3c[nH]c4ccc(OC)cc34)c2c1,119%,6.43 to 6.44,,inactive,inactive,inactive,5.92,103%
Fc1ccc2[nH]cc(Cc3c[nH]c4ccccc34)c2c1,115%,,,inactive,inactive,inactive,,72%
O=C1Nc2ccccc2C1=Cc1c[nH]c2ccc(F)cc12,-1%,< 5.00,inactive,inactive,inactive,inactive,,
COc1ccc2[nH]cc(/C=C3\C(=O)Nc4ccccc43)c2c1,-10%,< 5.00,inactive,inactive,inactive,inactive,,
Clc1ccc2[nH]cc(Cc3c[nH]c4ccc(Cl)cc34)c2c1,86%,5.30,,inactive,inactive,inactive,,
Clc1ccc(C(c2c[nH]c3ccccc23)c2c[nH]c3ccccc23)cc1,-4%,< 5.00,inactive,inactive,inactive,inactive,,
O=C1Nc2ccccc2C1Cc1ccc2[nH]ccc2c1 (centres undefined),7%,< 5.00,inactive,inactive,inactive,inactive,,
O=[N+]([O-])c1ccc(C(c2c[nH]c3ccccc23)c2c[nH]c3ccccc23)cc1,6%,< 5.00,inactive,inactive,inactive,inactive,,
COc1ccc2[nH]cc(CC3C(=O)Nc4ccc(F)cc43)c2c1 (centres undefined),-10%,< 5.00,inactive,inactive,inactive,inactive,,
Cc1ccc2c(Cc3c[nH]c4cc(C)ccc34)c[nH]c2c1,-22%,< 5.00,inactive,inactive,inactive,inactive,,
N#Cc1ccc2[nH]cc(Cc3c[nH]c4ccc(C#N)cc34)c2c1,49%,≤ 5.00,inactive,inactive,inactive,inactive,,
COC(=O)c1ccc2[nH]cc(Cc3c[nH]c4ccc(C(=O)OC)cc34)c2c1,11%,< 5.00,inactive,inactive,inactive,inactive,,
Clc1cc(Cl)c2c(Cc3c[nH]c4cc(Cl)cc(Cl)c34)c[nH]c2c1,51%,≤ 5.00,inactive,inactive,inactive,inactive,,
O=C1Nc2ccc(F)cc2/C1=C/c1c[nH]c2ccc(F)cc12,5%,< 5.00,inactive,inactive,inactive,inactive,,
COc1ccc2c(Cc3c[nH]c4cc(OC)ccc34)c[nH]c2c1,31%,< 5.00,inactive,inactive,inactive,inactive,,
COC(=O)c1ccc2[nH]cc(Cc3c[nH]c4ccccc34)c2c1,57%,5.00,,inactive,inactive,inactive,,

# Further lines, results first:
Emax [1],pEC50 [2],inhibition [3],Activity [4],Activity [5],inhibition [6],pEC50 [7],Emax [8],SMILES
97%,5.72,,inactive,inactive,inactive,5.19,110%,COc1ccc2[nH]cc(Cc3c[nH]c4ccccc34)c2c1
47%,≤ 5.00,inactive,inactive,inactive,inactive,,,COc1cccc2[nH]cc(Cc3c[nH]c4cccc(OC)c34)c12
106%,5.46,,inactive,inactive,inactive,,,Brc1ccc2[nH]cc(Cc3c[nH]c4ccc(Br)cc34)c2c1
112%,6.01,,inactive,inactive,inactive,< 5.00,24%,Cc1cccc2[nH]cc(Cc3c[nH]c4cccc(C)c34)c12
45%,≤ 5.00,,inactive,inactive,inactive,≤ 5.00,49%,Cc1ccc2[nH]cc(Cc3c[nH]c4ccc(C)cc34)c2c1
,< 5.00,,,,,5.53,,Fc1cc2cc[nH]c2cc1F
,,,inactive,,,,,Cc1ccccc1C#Cc1ccc(CCC(=O)O)cc1
36%,< 5.00,inactive,inactive,inactive,inactive,,,c1ccc(COc2ccc3[nH]cc(Cc4c[nH]c5ccc(OCc6ccccc6)cc45)c3c2)cc1
5%,< 5.00,inactive,inactive,inactive,inactive,,,O=C(O)c1ccc2[nH]cc(Cc3c[nH]c4ccccc34)c2c1
-4%,< 5.00,inactive,inactive,inactive,inactive,,,O=Cc1ccc2[nH]cc(Cc3c[nH]c4ccc(C=O)cc34)c2c1
